From ChEMBL document CHEMBL1129597, “2-[2'-(Dimethylamino)ethyl]-1,2-dihydro- 3H-dibenz[de,h]isoquinoline-1,3-diones with substituents at positions 4, 8, 9, 10, and 11. Synthesis, antitumor activity, and quantitative structure-activity relationships” (J Med Chem, 1996)

Tests used:
L1210 [1] = experiment: Antitumor activity against sensitive L1210 murine leukemia cell lines.; type: functional, cell-based; details: Mus musculus
In short: (§1)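 Murine L1210 leukemia cells, sensitive or MDR subline, in culture. Continuous drug exposure during MTT assay. Five concentrations per analogue, six determinations per concentration. The IC50 was derived.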

[2] = The quotient of the IC50 in the myocytes divided by the mean IC50 in the three cell lines; type: functional
In short: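 Calculated index: the myocyte IC50 divided by the mean IC50 across three tumor lines (sensitive L1210, melanoma UACC375, ovarian OVCAR3).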

WiDr [3] = experiment: Activity against human colon carcinoma multi drug resistant (MDR)-WiDr cell line.; type: functional, cell-based
A549 = experiment: Activity against A549 cancer cell line.; type: functional, cell-based; details: Homo sapiens
OVCAR-3 [4] = experiment: Antitumor activity against human ovarian OVCAR-3 cell lines.; type: functional, cell-based
In short: (§2)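 Cultured human tumor cells (melanoma UACC375, ovarian OVCAR3) under continuous drug exposure. Growth was read by sulforhodamine or MTT assay. Five concentrations per analogue, six determinations per concentration. IC50 values were derived from these.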

MCF7 [5] = experiment: Antitumor activity against human mammary carcinoma doxorubicin-resistant […] breast cell line.; type: functional, cell-based
WiDr [6] = experiment: Activity against human colon carcinoma sensitive WiDr cell line.; type: functional, cell-based
Rattus norvegicus = organism: Rattus norvegicus; experiment: Cardiotoxicity measured by the ATP/protein ratio compared with untreated controls using neonatal rat heart myocyte assay.; type: functional; set-up: Cardiotoxicity: unit not given here
In short: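 Neonatal rat heart myocytes exposed to drug for 1 h. The ATP/protein ratio was measured versus untreated control myocytes. IC50 is the concentration reducing this ratio to 50% of control.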

UACC-375 = experiment: Antitumor activity against human melanoma UACC375 cell line.; type: functional, cell-based; in short: as §2
L1210 [7] = experiment: Antitumor activity against murine leukemia L1210 cell line.; type: functional, cell-based; details: Mus musculus; in short: as §1
MCF7 [8] = experiment: Antitumor activity against human mammary carcinoma sensitive […] breast cell line.; type: functional, cell-based
MCF7 [9] = experiment: Antitumor activity against human mammary carcinoma mitoxantrone-resistant […] breast cell line.; type: functional, cell-based
L1210 [10] = experiment: Compound was tested for antitumor activity against Murine leukemia cell line (L1210).; type: functional, cell-based; details: Mus musculus; in short: as §1
MCF7 [11] = experiment: Compound was tested for antitumor activity against Human mammary carcinoma sensitive cell line ([…] breast).; type: functional, cell-based
WiDr [12] = experiment: The compound tested for activity againstHuman colon carcinoma sensitive WiDr cell line.; type: functional, cell-based; details: Homo sapiens
MCF7 [13] = experiment: Compound was tested for antitumor activity against Human mammary carcinoma Doxorubicin resistant […] breast cell line.; type: functional, cell-based
Mus musculus [14] = organism: Mus musculus; experiment: (§3) Percent increase in life span when given at a dose in P388 leukemia cells of mice; type: functional
In short: (§4)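 P388 leukemia in mice, standard NCI protocol: 10^6 leukemia cells given ip; compound given ip in equal doses on days 1, 5 and 9. Highest dose used was 10% below the LD10 for acute toxicity in that mouse species. %ILS = 100 × (treated life span − control life span)/control life span, reported at the highest nontoxic dose.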

[15] = as §3; type: functional; in short: as §4
WiDr [16] = experiment: Compound was tested for antitumor activity against The compound tested for activity against Human colon carcinoma, Multi Drug resistant(MDR) WiDr - cell line.; type: functional, cell-based
OVCAR-3 [17] = experiment: Compound was tested for antitumor activity against. Human ovarian (OVCAR-3) cell lines.; type: functional, cell-based
WiDr (Homo sapiens) = experiment: Compound was tested for antitumor activity against The compound tested for activity against Human colon carcinoma sensitive WiDr cell line.
Mus musculus [18] = organism: Mus musculus; experiment: Percent increase in life span when given at a dose in P388 leukemia cells of mice (Positive control for compounds 15,34 and amonafide); type: functional; in short: as §4
Mus musculus [19] = organism: Mus musculus; experiment: Percent increase in life span when given at a dose in P388 leukemia cells of mice (Positive control for compound 44); type: functional; in short: as §4

IC50 (L1210 [1]) [nM]	IC50 (WiDr [3]) [nM]	IC50 (A549) [nM]	IC50 (OVCAR-3 [4]) [nM]	IC50 (MCF7 [5]) [nM]	IC50 (WiDr [6]) [nM]	IC50 (UACC-375) [nM]	IC50 (L1210 [7]) [nM]	IC50 (MCF7 [8]) [nM]	SMILES	Toxicity ratio [2]	IC50 (Rattus norvegicus) [nM]	IC50 (MCF7 [9]) [nM]	other results
189	270	40	1890	200	100	540	189	81	CN(C)CCN1C(=O)c2cccc3cc4cccc(O)c4c(c23)C1=O	18	15400	80	–
54	120	34	122	–	–	176	–	–	Cc1ccc2cc3ccccc3c3c2c1C(=O)N(CCN(C)C)C3=O	12	1360	140	IC50 (L1210 [10]): 68 nM; IC50 (MCF7 [11]): 390 nM; IC50 (WiDr [12]): 60 nM; IC50 (MCF7 [13]): 330 nM
210	680	78	715	530	400	390	245	190	CN(C)CCNc1ccc2cc3ccccc3c3c2c1C(=O)N(CCN(C)C)C3=O	1.7	734	230	–
–	–	–	–	–	–	–	–	–	O=C1c2c(O)ccc(O)c2C(=O)c2c(NCCNCCO)ccc(NCCNCCO)c21 [MITOXANTRONE]	368	7740	–	ILS (Mus musculus [14]): 200%
8.1	13	4.8	6.7	25	17	16	–	15	CN(C)CCN1C(=O)c2cccc3cc4ccc(F)cc4c(c23)C1=O	45.6	456	12	–
–	–	–	–	–	–	–	–	–	CN(C)CCN1C(=O)c2cccc3cc4ccc(NC(=O)C(C)(C)C)cc4c(c23)C1=O	–	–	–	ILS [15]: 105%
25	74	2.5	23	8.7	9.5	18	25	13	CN(C)CCN1C(=O)c2cccc3cc4ccc([N+](=O)[O-])cc4c(c23)C1=O	36	801	14	–
7.7	140	9.9	231	71	100	90	7.7	49	CN(C)CCN1C(=O)c2cccc3cc4cc(Cl)ccc4c(c23)C1=O	14	1540	68	–
–	–	–	–	–	–	–	–	–	CC(=O)Nc1cccc2c3c4c(cccc4cc12)C(=O)N(CCN(C)C)C3=O	–	–	–	ILS [15]: 109%
5.1	85	8.2	64	8	17	64	7.7	58	CN(C)CCN1C(=O)c2cccc3cc4ccc(Cl)cc4c(c23)C1=O	18	771	48	–
54	130	27	543	120	65	163	54	73	COc1ccc2c3c4c(cccc4cc2c1)C(=O)N(CCN(C)C)C3=O	<10.3	–	95	Cardiotoxicity (Rattus norvegicus): < 2600
70	320	120	348	190	180	1860	128	70	CN(C)CCN1C(=O)c2cccc3cc4ccc(-c5ccccc5)cc4c(c23)C1=O	–	–	33	–
108	900	60	216	230	130	270	67	83	CN(C)CCN1C(=O)c2cccc3cc4c(O)cccc4c(c23)C1=O	15	2950	120	–
15	16	2.2	12	20	11	10	13	13	CN(C)CCN1C(=O)c2cccc3cc4ccc(C#N)cc4c(c23)C1=O	9	105	12	–
10	–	12	–	–	–	332	–	50	CN(C)CCN1C(=O)c2c(Cl)ccc3cc4ccccc4c(c23)C1=O	5.2	900	60	IC50 (WiDr [16]): 190 nM; IC50 (L1210 [10]): 15 nM; IC50 (OVCAR-3 [17]): 180 nM; IC50 (WiDr (Homo sapiens)): 90 nM; IC50 (MCF7 [13]): 85 nM
21	61	31	78	52	40	52	52	38	COc1ccc2cc3cccc4c3c(c2c1)C(=O)N(CCN(C)C)C4=O	182	9100	41	–
13	30	4.8	52	67	9	52	18	120	COc1cccc2c3c4c(cccc4cc12)C(=O)N(CCN(C)C)C3=O	21	806	5.4	–
1780	1000	61	9000	710	390	2060	617	340	CN(C)CCN1C(=O)c2cccc3cc4cccc(Cl)c4c(c23)C1=O	1.9	8230	120	–
–	–	–	–	–	–	–	–	–	COc1cccc2c1C(=O)c1c(O)c3c(c(O)c1C2=O)C[C@@](O)(C(=O)CO)C[C@@H]3O[C@H]1C[C@H](N)[C@H](O)[C@H](C)O1 [DOXORUBICIN]	–	10200	–	ILS (Mus musculus [18]): 113%; ILS (Mus musculus [19]): 72%
41	120	14	68	140	120	81	54	110	Cc1ccc2cc3cccc4c3c(c2c1)C(=O)N(CCN(C)C)C4=O	16	1000	90	–
312	130	31	176	59	40	624	52	42	CN(C)CCN1C(=O)c2cccc3cc4ccc(I)cc4c(c23)C1=O	13	4790	49	–
189	240	1.7	2130	35	17	1220	540	5.8	CN(C)CCN1C(=O)c2cccc3cc4ccc(O)cc4c(c23)C1=O	>23	> 27000	17	–
5.8	64	31	102	50	51	44	14.6	49	CNCCN1C(=O)c2cccc3cc4ccc(Cl)cc4c(c23)C1=O	28	1430	42	–
70	900	81	507	690	660	182	179	350	COc1ccc2cc3ccccc3c3c2c1C(=O)N(CCN(C)C)C3=O	–	–	520	–
–	–	–	–	–	–	–	–	–	CN(C)CCN1C(=O)c2cccc3cc4ccccc4c(c23)C1=O [AZONAFIDE]	44	1980	–	ILS (Mus musculus [14]): 79%

SMILES	IC50 (L1210 [1]) [nM]	IC50 (WiDr [3]) [nM]	IC50 (A549) [nM]	IC50 (OVCAR-3 [4]) [nM]	IC50 (MCF7 [5]) [nM]	IC50 (WiDr [6]) [nM]	IC50 (UACC-375) [nM]	IC50 (L1210 [7]) [nM]	IC50 (MCF7 [8]) [nM]	Toxicity ratio [2]	IC50 (Rattus norvegicus) [nM]	IC50 (MCF7 [9]) [nM]	other results
CN(C)CCN1C(=O)c2cccc3cc(N)cc(c23)C1=O [AMONAFIDE]	–	2200	1100	–	1800	1100	–	–	1100	30	48400	1200	ILS (Mus musculus [14]): 88%
